Data set [1] deals with T1, Plasma kallikrein (Homo sapiens, UniProt P03952). As to the kind of experiment: Inhibition of human plasma kallikrein using benzyloxycarbonyl-Phe-Arg-7-amino-4-methylcoumarin as substrate at 50 uM by fluorescence microplate reader analysis.
Data set [2] concerns the target T2, Neutrophil elastase (Homo sapiens) (UniProt P08246).
T2 sequence (whole entry): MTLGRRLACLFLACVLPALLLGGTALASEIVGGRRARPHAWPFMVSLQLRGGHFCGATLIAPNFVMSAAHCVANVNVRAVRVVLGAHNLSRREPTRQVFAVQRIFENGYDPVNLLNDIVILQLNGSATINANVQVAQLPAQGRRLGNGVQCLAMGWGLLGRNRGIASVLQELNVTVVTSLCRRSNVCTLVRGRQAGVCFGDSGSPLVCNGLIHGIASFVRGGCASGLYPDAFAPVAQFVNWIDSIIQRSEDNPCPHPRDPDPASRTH
The data set can be described thus: Inhibition of human neutrophil elastase using N-methylsuccinyl-Ala-Ala-Pro-Val-7-amino-4-methylcoumarin as substrate at 5 uM after 4 hrs by fluorescence microplate reader analysis.

The nature of data set [3]: Half life in phosphate buffer at pH 7.3. The class given is physicochemical.
Data set [4] concerns the target Cathepsin D (Homo sapiens) (UniProt P07339). The data set can be described thus: Inhibition of human spleen cathepsin D using MOCAc-Gly-Lys-Pro-Ile-Leu-Phe-Phe-Arg-Leu-Lys (Dnp)-D-Arg-NH2 as substrate at 50 uM by fluorescence microplate reader analysis. The gist of the method: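 Cathepsin D from human spleen, 0.1 U/mL, in 0.1 M sodium acetate pH 5.0 with 5 μM MOCAc peptide substrate, 25 °C. Highest compound concentration tested 50 μM.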

For data set [5], the target named is T3, Urokinase-type plasminogen activator (Homo sapiens, UniProt P00749). As to the kind of experiment: Inhibition of human urokinase using benzyloxycarbonyl-Gly-Gly-Arg-7-amino-4-methylcoumarin as substrate by fluorescence microplate reader analysis.
In the next data set the target is Prothrombin (Homo sapiens, UniProt P00734). The data set can be described thus: Inhibition of human plasma thrombin using benzonyl-Phe-Val-Arg-7-amino-4-methylcoumarin as substrate by fluorescence microplate reader analysis.
The target in a further data set is T4, Neutrophil elastase (Homo sapiens, UniProt P08246).
T4 sequence (P08246 whole entry): T2 sequence (whole entry)
As to the kind of experiment: Inhibition of human neutrophil elastase using N-methylsuccinyl-Ala-Ala-Pro-Val-7-amino-4-methylcoumarin as substrate measured every 30 seconds for 10 mins by fluorescence microplate reader analysis.

Data set [6] concerns the target T2, Neutrophil elastase (Homo sapiens). The data set can be described thus: Inhibition of human neutrophil elastase using N-methylsuccinyl-Ala-Ala-Pro-Val-7-amino-4-methylcoumarin as substrate at 50 uM measured every 30 seconds for 10 mins by fluorescence microplate reader analysis.
The target in the next data set is Chymotrypsinogen B (Homo sapiens, UniProt P17538). The data set can be described thus: Inhibition of human pancreatic chymotrypsin using Suc-Ala-Ala-Pro-7-amino-4-methylcoumarin as substrate by fluorescence microplate reader analysis.
Chain of Chymotrypsinogen B (P17538 34-164 limits assumed, other chains not shown): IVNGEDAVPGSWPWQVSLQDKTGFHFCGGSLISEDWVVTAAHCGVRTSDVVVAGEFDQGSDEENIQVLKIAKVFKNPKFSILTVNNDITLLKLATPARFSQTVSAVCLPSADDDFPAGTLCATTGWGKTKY
Chain of Chymotrypsinogen B (P17538 167-263 limits assumed, other chains not shown): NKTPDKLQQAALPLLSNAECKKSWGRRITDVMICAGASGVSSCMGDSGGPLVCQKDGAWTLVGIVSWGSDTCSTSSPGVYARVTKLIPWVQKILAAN
Data set [7] deals with T2, Neutrophil elastase (Homo sapiens). As to the kind of experiment: Reversible inhibition of human neutrophil elastase using N-methylsuccinyl-Ala-Ala-Pro-Val-7-amino-4-methylcoumarin as substrate at 5 uM after 1 to 2 hrs by fluorescence microplate reader analysis.
Data set [8] concerns the target T1, Plasma kallikrein. As to the kind of experiment: Inhibition of human plasma kallikrein using benzyloxycarbonyl-Phe-Arg-7-amino-4-methylcoumarin as substrate by fluorescence microplate reader analysis.
Data set [9] addresses T3, Urokinase-type plasminogen activator. As to the kind of experiment: Inhibition of human urokinase using benzyloxycarbonyl-Gly-Gly-Arg-7-amino-4-methylcoumarin as substrate at 50 uM by fluorescence microplate reader analysis.
The target in data set [10] is T2, Neutrophil elastase (Homo sapiens). The data set can be described thus: Competitive inhibition of human neutrophil elastase using N-methylsuccinyl-Ala-Ala-Pro-Val-7-amino-4-methylcoumarin as substrate by Lineweaver-Burk plot analysis.
Data set [11] shares this target. As to the kind of experiment: Inhibition of human neutrophil elastase using N-methylsuccinyl-Ala-Ala-Pro-Val-7-amino-4-methylcoumarin as substrate at 5 uM after 5 hrs by fluorescence microplate reader analysis.

SMILES strings stand for the structures. Calls of active or inactive are those of the source. The calls are words filed in the database; no cut-off is given here.

T1 sequence (P03952 20-390 limits assumed): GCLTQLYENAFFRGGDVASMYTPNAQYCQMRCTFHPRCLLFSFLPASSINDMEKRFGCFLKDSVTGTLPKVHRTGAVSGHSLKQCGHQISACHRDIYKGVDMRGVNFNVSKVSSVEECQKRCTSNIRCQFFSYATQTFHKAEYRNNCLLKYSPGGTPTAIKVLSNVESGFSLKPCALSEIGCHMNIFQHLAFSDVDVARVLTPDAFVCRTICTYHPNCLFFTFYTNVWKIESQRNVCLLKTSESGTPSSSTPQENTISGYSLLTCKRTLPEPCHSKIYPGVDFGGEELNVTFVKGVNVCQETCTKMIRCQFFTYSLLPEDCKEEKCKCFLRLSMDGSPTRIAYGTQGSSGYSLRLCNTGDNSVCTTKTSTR
T1 sequence (P03952 391-638 limits assumed): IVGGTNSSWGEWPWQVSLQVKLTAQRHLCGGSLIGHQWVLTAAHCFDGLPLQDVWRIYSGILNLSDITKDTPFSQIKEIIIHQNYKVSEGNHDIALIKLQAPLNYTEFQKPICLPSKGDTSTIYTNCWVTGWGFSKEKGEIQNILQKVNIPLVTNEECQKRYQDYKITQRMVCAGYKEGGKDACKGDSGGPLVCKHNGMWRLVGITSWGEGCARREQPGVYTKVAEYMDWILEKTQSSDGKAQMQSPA
Chain of Cathepsin D (Homo sapiens) (P07339 65-162 limits assumed): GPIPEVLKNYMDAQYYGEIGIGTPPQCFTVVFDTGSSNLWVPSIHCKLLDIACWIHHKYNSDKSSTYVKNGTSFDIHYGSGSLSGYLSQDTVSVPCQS
Chain of Cathepsin D (Homo sapiens) (P07339 169-412 limits assumed): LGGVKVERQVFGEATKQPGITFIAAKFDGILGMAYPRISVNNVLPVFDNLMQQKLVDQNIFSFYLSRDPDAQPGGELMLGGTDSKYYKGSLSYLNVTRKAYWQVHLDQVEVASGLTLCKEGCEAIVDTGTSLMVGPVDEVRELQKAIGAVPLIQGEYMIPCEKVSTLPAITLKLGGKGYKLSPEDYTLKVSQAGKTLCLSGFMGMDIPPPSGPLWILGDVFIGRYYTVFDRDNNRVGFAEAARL

Turning to `COC(=O)c1nn(C(=O)c2cccc(C)c2)c2ccc([N+](=O)[O-])cc12`, the inhibition entry (at Plasma kallikrein [1]; in [4]) was “inactive” each time. The inhibition entry in data set [2] is “Active”. For the same compound, in data set [3], the t1/2 is given as 47.8 min. The IC50 in data set [5] was determined as 440 nM; at Prothrombin it was 1100 nM.

On to `COC(=O)c1nn(C(=O)c2cccc(C)c2)c2ccc(Br)cc12`, for which the inhibition result on Plasma kallikrein [1] was “inactive”. The same compound gave an IC50 at Neutrophil elastase of 80 nM.

As to `COC(=O)c1nn(C(=O)c2cccc(C)c2)c2c([N+](=O)[O-])cccc12`, in data set [6], the inhibition result was “inactive”.

On Neutrophil elastase, `CCOC(=O)c1nn(C(=O)c2cccc(C)c2)c2ccc(OC)cc12` returned a 50% inhibitory concentration (IC50) of 140 nM.

Regarding `CCOC(=O)c1nn(C(=O)c2ccccc2)c2ccc(OC)cc12`, the IC50 on Neutrophil elastase came out at 80 nM.

Take `CCOC(=O)c1nn(C(=O)c2cccc(C)c2)c2ccc(OC(F)(F)F)cc12`: the IC50 against Neutrophil elastase was 110 nM.

As to `CCOC(=O)c1nn(C(=O)c2cccc(C)c2)c2ccc(N(C)C)cc12`, the IC50 at Neutrophil elastase is 140 nM.

On to `CCOC(=O)c1nn(C(=O)c2ccsc2)c2ccc(Br)cc12`, for which the 50% inhibitory concentration (IC50) at Neutrophil elastase is 260 nM.

Take `COC(=O)c1nn(C(=O)c2cccc(OC)c2)c2ccc(Br)cc12`: the inhibition entry on Plasma kallikrein [1] was “inactive”.

With `COC(=O)c1nn(C(=O)c2cccc(C)c2)c2cc([N+](=O)[O-])ccc12`, the inhibition entry (at Plasma kallikrein [1]; in data set [4]) was “inactive” throughout. In data set [3], this compound yielded a t1/2 of 41.5 min. Besides, the IC50 in data set [5] came to 310 nM; at Neutrophil elastase it was 20 nM; against Chymotrypsinogen B, 38 nM; on Prothrombin it was 640 nM.

`CCOC(=O)c1nn(C(=O)c2cccc(C)c2)c2ccc(NC(=O)CC)cc12`: the inhibition result on Plasma kallikrein [1] was “inactive”. For the same compound, the IC50 was determined as 14800 nM in data set [5], 140 nM against Chymotrypsinogen B and 39 nM against Prothrombin.

Consider `CCOC(=O)c1nn(C(=O)c2ccsc2)c2ccc([N+](=O)[O-])cc12`, for which the inhibition entry (at Plasma kallikrein [1]; in data set [4]) was “inactive” throughout. The inhibition result in data set [7] is “Active”. The same compound yielded a t1/2 in data set [3] of 32.8 min. For the same compound, the IC50 in data set [5] is 25300 nM; at Neutrophil elastase, 30 nM; at Chymotrypsinogen B it was 46 nM; on Prothrombin, 370 nM.

Turning to `COC(=O)c1nn(C(=O)c2ccccc2)c2ccc([N+](=O)[O-])cc12`, in data set [7], the inhibition result was “Active”. In addition, the t1/2 in data set [3] is reported as 37.9 min. In addition, in data set [4], the inhibition result is “inactive”. In addition, the IC50 in data set [5] is 620 nM; at Plasma kallikrein [8] it was 11200 nM; against Neutrophil elastase it was 30 nM; on Chymotrypsinogen B it was 31 nM; against Prothrombin, 830 nM.

Turning to `CCOC(=O)c1nn(C(=O)c2ccccc2)c2ccc([N+](=O)[O-])cc12`, inhibition against Neutrophil elastase was half-maximal at 20 nM (IC50).

Take `CCOC(=O)c1nn(C(=O)c2cccc(C)c2)c2ccc(NC(C)=O)cc12`: the inhibition entry (on Plasma kallikrein [1]; in data set [4]) was “inactive” throughout. Moreover, the inhibition result in data set [2] was “Active”. Besides, the t1/2 in data set [3] turned out to be 78.8 min. Moreover, the IC50 in data set [5] worked out at 13700 nM; at Neutrophil elastase it was 30 nM; against Prothrombin, 310 nM.

Consider `N#Cc1nn(C(=O)c2ccccc2)c2ccccc12`, for which, on Neutrophil elastase, the IC50 was determined as 40 nM.

Consider `CCOC(=O)c1nn(C(=O)c2cccc(C)c2)c2ccc([N+](=O)[O-])cc12`, for which, at Plasma kallikrein [1], the inhibition result was “inactive”. Further, the IC50 in data set [5] worked out at 1500 nM; against Chymotrypsinogen B, 40 nM; on Prothrombin, 480 nM.

Turning to `CCOC(=O)c1nn(C(=O)c2cccc(C)c2)c2ccc(NC(=O)C3CC3)cc12`, the inhibition result (in data set [9]; at Plasma kallikrein [1]; in [4]) was “inactive” in each case. Also, the inhibition entry in [10] and in data set [11] was “Active” in each case. In data set [3], the t1/2 amounted to 51.7 min. Moreover, the IC50 on Neutrophil elastase was determined as 12 nM; on Chymotrypsinogen B, 370 nM; at Prothrombin, 160 nM.

Regarding `Cc1cccc(C(=O)n2nc(C#N)c3ccccc32)c1`, the inhibition result at Plasma kallikrein [1] was “inactive”. Moreover, the IC50 in [5] came out at 6600 nM; against Chymotrypsinogen B, 66 nM; on Prothrombin, 1900 nM.

As to `CCCC(=O)Nc1ccc2c(c1)c(C(=O)OCC)nn2C(=O)c1cccc(C)c1`, the IC50 against Neutrophil elastase amounted to 50 nM.

Turning to `COC(=O)c1nn(C(=O)c2ccsc2)c2ccc(Br)cc12`, it took 160 nM to reach half-maximal inhibition on Neutrophil elastase (IC50).

Take `COC(=O)c1nn(C(=O)c2ccsc2)c2ccc([N+](=O)[O-])cc12`: half-maximal inhibition against Neutrophil elastase (IC50) required 50 nM.

As to `CCOC(=O)c1nn(C(=O)c2cccc(OC)c2)c2ccc([N+](=O)[O-])cc12`, the inhibition entry on Plasma kallikrein [1] is “inactive”. Also, the IC50 in data set [5] stood at 480 nM; against Chymotrypsinogen B it was 21 nM; against Prothrombin, 82 nM.

What is called IC50 is the midpoint of a concentration-inhibition curve.
